Measured values reported in ChEMBL document CHEMBL4152223 (Eur J Med Chem, 2018).
In brackets after ≈: the same amount, converted by molar mass.

Key:
[1] = tested on: Mycobacterium tuberculosis; assay: Antimycobacterial activity against Mycobacterium tuberculosis H37Rv after 21 days; format: functional; conditions: 504 h
Mycobacterium kansasii [2] = assay: Antimycobacterial activity against Mycobacterium kansasii 235/80 after 21 days; format: functional; conditions: 235/80, 504 h
Mycobacterium kansasii [3] = assay: Antimycobacterial activity against Mycobacterium kansasii 6509/96 after 21 days; format: functional; conditions: 6509/96, 504 h
Mycobacterium avium [4] = assay: Antimycobacterial activity against INH/RIF/OFX resistant Mycobacterium avium 330/88 after 14 days; format: functional; conditions: 330/88, 336 h
Mycobacterium kansasii [5] = assay: Antimycobacterial activity against Mycobacterium kansasii 235/80 after 14 days; format: functional; conditions: 235/80, 336 h
[6] = tested on: Mycobacterium tuberculosis; assay: Antimycobacterial activity against Mycobacterium tuberculosis H37Rv after 14 days; format: functional; conditions: 336 h
Mycobacterium kansasii [7] = assay: Antimycobacterial activity against Mycobacterium kansasii 6509/96 after 7 days; format: functional; conditions: 6509/96, 168 h
Mycobacterium kansasii [8] = assay: Antimycobacterial activity against Mycobacterium kansasii 6509/96 after 14 days; format: functional; conditions: 6509/96, 336 h
Mycobacterium avium [9] = assay: Antimycobacterial activity against INH/RIF/OFX resistant Mycobacterium avium 330/88 after 21 days; format: functional; conditions: 330/88, 504 h
Mycobacterium kansasii [10] = assay: Antimycobacterial activity against Mycobacterium kansasii 235/80 after 7 days; format: functional; conditions: 235/80, 168 h
HepG2 = assay: Cytotoxicity against human HepG2 cells assessed as reduction in cell viability by MTS assay; format: cell-based
In short: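 HepG2 human hepatocellular carcinoma cells (passage 2-4) were cultured in Eagle's MEM with 10% FBS, 1% L-glutamine and non-essential amino acids. Compounds were dissolved in DMSO and tested in triplicate at eight concentrations. Viability was read by colorimetric MTS tetrazolium reduction. Controls were 100% viability and 0% viability (10% DMSO). IC50 is the concentration reducing viability to 50% of control.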

[11] = Selectivity index, ratio of IC50 for human HepG2 cells to MIC for Mycobacterium tuberculosis H37Rv after 14 days; format: toxicity; conditions: read-out: Selectivity Index
In short: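 SI is calculated as HepG2 IC50 divided by MIC. HepG2 cells (passage 2-4) were grown in EMEM with 10% FBS, L-glutamine and non-essential amino acids. Compounds in DMSO were tested in triplicate at eight concentrations, and viability was read by MTS tetrazolium reduction. IC50 is the concentration reducing viability to 50% of control. 10% DMSO served as the 0% viability control.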

SMILES	MIC [1]	MIC (Mycobacterium kansasii [2])	MIC (Mycobacterium kansasii [3])	MIC (Mycobacterium avium [4])	MIC (Mycobacterium kansasii [5])	MIC [6]	MIC (Mycobacterium kansasii [7])	MIC (Mycobacterium kansasii [8])	MIC (Mycobacterium avium [9])	MIC (Mycobacterium kansasii [10])	IC50 (HepG2)	selectivity ratio at 336 h [11]
CCCCCCCCCCCCCNc1nnc(-c2ccncc2)o1	250 µM (≈ 86.1 µg/mL)	250 µM (≈ 86.1 µg/mL)	250 µM (≈ 86.1 µg/mL)	250 µM (≈ 86.1 µg/mL)	250 µM (≈ 86.1 µg/mL)	250 µM (≈ 86.1 µg/mL)	125 µM (≈ 43.1 µg/mL)	250 µM (≈ 86.1 µg/mL)	250 µM (≈ 86.1 µg/mL)	250 µM (≈ 86.1 µg/mL)	–	–
CCCCCCCCCCCCCCCCNC(=O)NNC(=O)c1ccncc1	62.5 µM (≈ 25.3 µg/mL)	62.5 µM (≈ 25.3 µg/mL)	62.5 µM (≈ 25.3 µg/mL)	125 µM (≈ 50.6 µg/mL)	62.5 µM (≈ 25.3 µg/mL)	32 µM (≈ 12.9 µg/mL)	32 µM (≈ 12.9 µg/mL)	62.5 µM (≈ 25.3 µg/mL)	125 µM (≈ 50.6 µg/mL)	32 µM (≈ 12.9 µg/mL)	> 50 µM	–
CCCCCCCCCCCNc1nnc(-c2ccncc2)o1	32 µM (≈ 10.1 µg/mL)	32 µM (≈ 10.1 µg/mL)	250 µM (≈ 79.1 µg/mL)	500 µM (≈ 158 µg/mL)	16 µM (≈ 5.06 µg/mL)	32 µM (≈ 10.1 µg/mL)	125 µM (≈ 39.6 µg/mL)	125 µM (≈ 39.6 µg/mL)	500 µM (≈ 158 µg/mL)	8 µM (≈ 2.53 µg/mL)	172 µM	5.4
CCCCCCCCNc1nnc(-c2ccncc2)o1	62.5 µM (≈ 17.1 µg/mL)	125 µM (≈ 34.3 µg/mL)	125 µM (≈ 34.3 µg/mL)	62.5 µM (≈ 17.1 µg/mL)	125 µM (≈ 34.3 µg/mL)	62.5 µM (≈ 17.1 µg/mL)	62.5 µM (≈ 17.1 µg/mL)	125 µM (≈ 34.3 µg/mL)	125 µM (≈ 34.3 µg/mL)	62.5 µM (≈ 17.1 µg/mL)	–	–
CCCCCCCNC(=O)NNC(=O)c1ccncc1	62.5 µM (≈ 17.4 µg/mL)	125 µM (≈ 34.8 µg/mL)	250 µM (≈ 69.6 µg/mL)	250 µM (≈ 69.6 µg/mL)	125 µM (≈ 34.8 µg/mL)	32 µM (≈ 8.91 µg/mL)	125 µM (≈ 34.8 µg/mL)	250 µM (≈ 69.6 µg/mL)	250 µM (≈ 69.6 µg/mL)	62.5 µM (≈ 17.4 µg/mL)	> 500 µM	–
CCCCCCCCNC(=O)NNC(=O)c1ccncc1	125 µM (≈ 36.5 µg/mL)	125 µM (≈ 36.5 µg/mL)	250 µM (≈ 73.1 µg/mL)	250 µM (≈ 73.1 µg/mL)	62.5 µM (≈ 18.3 µg/mL)	62.5 µM (≈ 18.3 µg/mL)	62.5 µM (≈ 18.3 µg/mL)	125 µM (≈ 36.5 µg/mL)	250 µM (≈ 73.1 µg/mL)	32 µM (≈ 9.36 µg/mL)	> 500 µM	–
CCCCCCCCCNC(=O)NNC(=O)c1ccncc1	125 µM (≈ 38.3 µg/mL)	125 µM (≈ 38.3 µg/mL)	125 µM (≈ 38.3 µg/mL)	250 µM (≈ 76.6 µg/mL)	62.5 µM (≈ 19.2 µg/mL)	62.5 µM (≈ 19.2 µg/mL)	62.5 µM (≈ 19.2 µg/mL)	125 µM (≈ 38.3 µg/mL)	250 µM (≈ 76.6 µg/mL)	32 µM (≈ 9.81 µg/mL)	> 250 µM	–
CCCCCCCCCCCCCNC(=O)NNC(=O)c1ccncc1	62.5 µM (≈ 22.7 µg/mL)	62.5 µM (≈ 22.7 µg/mL)	62.5 µM (≈ 22.7 µg/mL)	125 µM (≈ 45.3 µg/mL)	32 µM (≈ 11.6 µg/mL)	32 µM (≈ 11.6 µg/mL)	32 µM (≈ 11.6 µg/mL)	62.5 µM (≈ 22.7 µg/mL)	125 µM (≈ 45.3 µg/mL)	16 µM (≈ 5.8 µg/mL)	> 100 µM	–
CCCCCCCCCCCCCCNC(=O)NNC(=O)c1ccncc1	62.5 µM (≈ 23.5 µg/mL)	62.5 µM (≈ 23.5 µg/mL)	62.5 µM (≈ 23.5 µg/mL)	125 µM (≈ 47.1 µg/mL)	62.5 µM (≈ 23.5 µg/mL)	32 µM (≈ 12 µg/mL)	32 µM (≈ 12 µg/mL)	62.5 µM (≈ 23.5 µg/mL)	125 µM (≈ 47.1 µg/mL)	32 µM (≈ 12 µg/mL)	> 50 µM	–
CCCCCCCCCCCCCCCCCCNc1nnc(-c2ccncc2)o1	250 µM (≈ 104 µg/mL)	250 µM (≈ 104 µg/mL)	500 µM (≈ 207 µg/mL)	500 µM (≈ 207 µg/mL)	250 µM (≈ 104 µg/mL)	125 µM (≈ 51.8 µg/mL)	250 µM (≈ 104 µg/mL)	500 µM (≈ 207 µg/mL)	500 µM (≈ 207 µg/mL)	250 µM (≈ 104 µg/mL)	–	–
CCCCCCCCCCNc1nnc(-c2ccncc2)o1	16 µM (≈ 4.84 µg/mL)	16 µM (≈ 4.84 µg/mL)	16 µM (≈ 4.84 µg/mL)	32 µM (≈ 9.68 µg/mL)	16 µM (≈ 4.84 µg/mL)	16 µM (≈ 4.84 µg/mL)	16 µM (≈ 4.84 µg/mL)	16 µM (≈ 4.84 µg/mL)	62.5 µM (≈ 18.9 µg/mL)	8 µM (≈ 2.42 µg/mL)	> 50 µM	–
CCCCCCCCCCCCNC(=O)NNC(=O)c1ccncc1	32 µM (≈ 11.2 µg/mL)	125 µM (≈ 43.6 µg/mL)	62.5 µM (≈ 21.8 µg/mL)	32 µM (≈ 11.2 µg/mL)	62.5 µM (≈ 21.8 µg/mL)	32 µM (≈ 11.2 µg/mL)	62.5 µM (≈ 21.8 µg/mL)	62.5 µM (≈ 21.8 µg/mL)	62.5 µM (≈ 21.8 µg/mL)	32 µM (≈ 11.2 µg/mL)	> 50 µM	–
CCNc1nnc(-c2ccncc2)o1	> 1000 µM	> 1000 µM	> 1000 µM	> 1000 µM	> 1000 µM	> 1000 µM	1000 µM (≈ 190 µg/mL)	> 1000 µM	> 1000 µM	1000 µM (≈ 190 µg/mL)	–	–
CCCNc1nnc(-c2ccncc2)o1	500 µM (≈ 102 µg/mL)	1000 µM (≈ 204 µg/mL)	1000 µM (≈ 204 µg/mL)	> 1000 µM	1000 µM (≈ 204 µg/mL)	500 µM (≈ 102 µg/mL)	1000 µM (≈ 204 µg/mL)	1000 µM (≈ 204 µg/mL)	> 1000 µM	500 µM (≈ 102 µg/mL)	–	–
